Results published in publication PMC6503206 (International Journal of Nanomedicine, 2019).
In brackets after ≈: the same amount, converted by molar mass.

Key:
[1] = cited from earlier work
[2] = Solubility of celecoxib in oils and cosurfactants; type: physicochemical; conditions: thermodynamic from solid
Outline: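 Excess solid test compound was stirred magnetically in 2 mL of each neat oil or cosurfactant at room temperature for 24 hrs, then centrifuged at 10,000 rpm for 10 mins. The supernatant was passed through a 0.45 µm membrane, diluted with methanol, and quantified by HPLC on a 5 µm C18 reversed-phase column (4.6×250 mm).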

[3] = cited from earlier work; remark: listed apart in the source

Row | SMILES | log partition coefficient [1] | solubility at 24 h ([2]; PEG 400, organic solvent or mixture) [mg/mL] | solubility at 24 h ([2]; ethanol, organic solvent or mixture) [mg/mL] | solubility at 24 h ([2]; fish oil, oil or lipid) [mg/mL] | solubility at 24 h ([2]; glycerine, organic solvent or mixture) [mg/mL] | solubility at 24 h ([2]; medium-chain triglycerides (MCT oil), oil or lipid) [mg/mL] | solubility at 24 h ([2]; oleic acid, oil or lipid) [mg/mL] | solubility at 24 h ([2]; propylene glycol (PG), organic solvent or mixture) [mg/mL] | solubility in water [3] [mg/mL]
1 | CCN(CC)c1ccc2nc3c4ccccc4c(=O)cc-3oc2c1 [Nile red] | 5.0 | – | – | – | – | – | – | – | –
2 | Cc1ccc(-c2cc(C(F)(F)F)nn2-c2ccc(S(N)(=O)=O)cc2)cc1 [celecoxib, Celecoxib] | – | 433 ± 31.7 (≈ 1140 mM) | 79.2 ± 10.2 (≈ 208 mM) | 3.25 ± 0.16 (≈ 8.52 mM) | 0.42 ± 0.01 (≈ 1.1 mM) | 11.6 ± 3.08 (≈ 30.5 mM) | 0.73 ± 0.06 (≈ 1.91 mM) | 24.2 ± 0.99 (≈ 63.6 mM) | 0.00255 to 0.00457
